In ChEMBL document CHEMBL1122173, “Effects of conformationally restricted 4-piperazinyl-10H-thienobenzodiazepine neuroleptics on central dopaminergic and cholinergic systems” (J Med Chem, 1982):

Legend:
[1] = target: Muscarinic acetylcholine receptor; test: Displacement of [3H]QNB from Muscarinic acetylcholine receptor of rat brain membrane
Mus musculus [2] = test: Tested for physostigmine lethality at a dose of 50 mg/kg after oral administration in mice; type: functional
Outline: (§1)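 Groups of 10 CFW mice (19-26 g) given test compound in distilled water or 0.5% carboxymethylcellulose 1 h (0.5 h for hyoscine) before physostigmine 1 mg/kg ip. Tremor or death scored at 10, 20 and 60 min after physostigmine (dead at 10 min = 4, dead later = 3, marked tremor = 2, slight tremor = 1, no effect = 0). Value is percent reduction in group score versus control group.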

Mus musculus [3] = test: Tested for physostigmine lethality at a dose of 2.5 mg/kg after oral administration in mice; type: functional; outline: as §1
Mus musculus [4] = test: Tested for physostigmine lethality at a dose of 10 mg/kg after oral administration in mice; type: functional; outline: as §1
Mus musculus [5] = test: Tested for physostigmine lethality at a dose of 5 mg/kg after oral administration in mice; type: functional; outline: as §1
Mus musculus [6] = test: Tested for physostigmine lethality at a dose of 12 mg/kg after oral administration in mice; type: functional; outline: as §1
Mus musculus [7] = test: Tested for physostigmine lethality at a dose of 8 mg/kg after oral administration in mice; type: functional; outline: as §1
Mus musculus [8] = test: Tested for physostigmine lethality at a dose of 25 mg/kg after oral administration in mice; type: functional; outline: as §1
Mus musculus [9] = test: Tested for physostigmine lethality at a dose of 20 mg/kg after oral administration in mice; type: functional; outline: as §1
Mus musculus [10] = test: Tested for physostigmine lethality at a dose of 15 mg/kg after oral administration in mice; type: functional; outline: as §1

Structure (SMILES)	IC50 [1] [nM]	Protection (Mus musculus [4]) [%]	Protection (Mus musculus [5]) [%]	further results
Cc1sc2c(c1C(C)C)C(N1CCN(C)CC1)=Nc1cc(F)ccc1N2	64			Protection (Mus musculus [2]): 35%
Cc1csc2c1C(N1CCN(C)CC1)=Nc1cc(F)ccc1N2	101	67	65	Protection (Mus musculus [3]): 5%
CCc1cc2c(s1)Nc1ccc(F)cc1N=C2N1CCN(C)CC1	116	33		Protection (Mus musculus [6]): 75%; Protection (Mus musculus [7]): 18%
CN1CCN(C2=Nc3cc(F)ccc3Nc3sc4c(c32)CCCC4)CC1	34	46	46	Protection (Mus musculus [8]): 71%
CCc1c(C)sc2c1C(N1CCN(C)CC1)=Nc1cc(F)ccc1N2	26	75	60	Protection (Mus musculus [9]): 53%
Cc1sc2c(c1C)C(N1CCN(C)CC1)=Nc1cc(F)ccc1N2	9	74	33	Protection (Mus musculus [3]): 5%
CCc1cc2c(s1)Nc1ccc(F)cc1N=C2N1CC(C)N(C)C(C)C1 (configuration not stated)	258			Protection (Mus musculus [2]): 24%
CCc1cc2c(s1)Nc1ccc(F)cc1N=C2N1CCN(C)C(C)C1 (configuration not stated)	97	17		Protection (Mus musculus [9]): 42%
CC(C)c1csc2c1C(N1CCN(C)CC1)=Nc1cc(F)ccc1N2	26			Protection (Mus musculus [2]): 35%
CN1CCN(C2=Nc3cc(F)ccc3Nc3sccc32)CC1	574			
CCc1cc2c(s1)Nc1ccc(F)cc1N=C2N1CC(C)N(C)CC1C (configuration not stated)	247			
CN1CCN(C2=Nc3cc(Cl)ccc3Nc3ccccc32)CC1 [CLOZAPINE]				Protection (Mus musculus [10]): 53%
Cc1cc2c(s1)Nc1ccc(F)cc1N=C2N1CCN(C)CC1 [FLUMEZAPINE]	74	75	64	Protection (Mus musculus [3]): 50%
O=C(CCCN1CCC(O)(c2ccc(Cl)cc2)CC1)c1ccc(F)cc1 [HALOPERIDOL]			0	
